Assay results: ChEMBL document CHEMBL1772996, “Bioactive constituents from the roots of Panax japonicus var. major and development of a LC-MS/MS method for distinguishing between natural and artifactual compounds” (J Nat Prod, 2011)
In brackets after ≈: the same amount, converted by molar mass. Activity calls are given as the source filed them. No cut-off for these calls is given here.

Assays:
DU-145 = assay: Cytotoxicity against human DU145 cells assessed as growth inhibition after 3 days by sulforhodamine B assay; assay type: functional
Neutrophil [1] = assay: Inhibition of fMLP/CB-activated human neutrophil degranulation assessed as inhibition of elastase release at 30 uM using MeO-Suc-Ala-Ala-Pro-Val-p-nitroanilide as a substrate after 5 mins relative to control; assay type: functional
Procedure, shortened: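 Isolated human neutrophils (dextran sedimentation, Ficoll Hypaque, hypotonic erythrocyte lysis; >98% viable by trypan blue) at 5×10^5/mL in Ca2+-free HBSS pH 7.4 with 100 μM MeO-Suc-Ala-Ala-Pro-Val-p-nitroanilide. Equilibrated 37 °C 2 min, compound 5 min, then activated with 100 nM fMLP plus 0.5 μg/mL CB. A405 monitored continuously. Expressed as % of initial elastase release rate in drug-free fMLP/CB control; mean ± S.E.M., n = 3–4.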

KB = assay: Cytotoxicity against human KB cells assessed as growth inhibition after 3 days by sulforhodamine B assay; assay type: functional
A549 = assay: Cytotoxicity against human A549 cells assessed as growth inhibition after 3 days by sulforhodamine B assay; assay type: functional, cell-based
Neutrophil [2] = assay: Inhibition of fMLP/CB-stimulated superoxide anion generation in human neutrophils; assay type: functional, cell-based
Procedure, shortened: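 Isolated human neutrophils (dextran sedimentation, Ficoll Hypaque, hypotonic lysis; >98% viable) with 0.5 mg/mL ferricytochrome c and 1 mM Ca2+, 37 °C 2 min, compound 5 min; CB 1 μg/mL 3 min, then 100 nM FMLP 10 min; SOD-inhibitable cytochrome c reduction followed continuously at 550 nm with stirring; mean ± S.E.M., n = 3–4; top concentration 30 μM.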

HCT-8 = assay: Cytotoxicity against human HCT8 cells assessed as growth inhibition after 3 days by sulforhodamine B assay; assay type: functional, cell-based
Neutrophil [3] = assay: Inhibition of fMLP/CB-stimulated superoxide anion generation in human neutrophils at 30 uM relative to control; assay type: functional
Procedure, shortened: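 Neutrophils isolated by dextran sedimentation, Ficoll Hypaque and hypotonic lysis, kept in Ca2+-free HBSS pH 7.4 at 4 °C. Given 0.5 mg/mL ferricytochrome c and 1 mM Ca2+, equilibrated 37 °C 2 min, compound 5 min. CB 1 μg/mL for 3 min, then 100 nM fMLP for 10 min. SOD-inhibitable ferricytochrome c reduction followed at 550 nm with stirring; mean ± S.E.M., n = 3–4.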

Neutrophil [4] = assay: Inhibition of fMLP/CB-activated human neutrophil degranulation assessed as inhibition of elastase release using MeO-Suc-Ala-Ala-Pro-Val-p-nitroanilide as a substrate after 5 mins; assay type: functional, cell-based
Procedure, shortened: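 Neutrophils from dextran sedimentation, Ficoll Hypaque centrifugation and hypotonic erythrocyte lysis (>98% viable by trypan blue), held in Ca2+-free HBSS pH 7.4 at 4 °C; 5×10^5/mL cells with 100 μM substrate equilibrated 37 °C 2 min, compound 5 min, then 100 nM FMLP plus 0.5 μg/mL CB; A405 monitored continuously; expressed as % of initial rate in drug-free activated control; mean ± S.E.M., n = 3–4; top concentration 30 μM.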

Row | SMILES | growth inhibition (GI) (DU-145) | inhibition at 30 µM (Neutrophil [1]) [%] | growth inhibition (GI) (KB) | growth inhibition (GI) (A549) | IC50 (Neutrophil [2]) [µM] | growth inhibition (GI) (HCT-8) | inhibition at 30 µM (Neutrophil [3]) [%] | IC50 (Neutrophil [4]) [µM] | GI50 (DU-145; DU-145, 72 h) [µg/mL] | GI50 (KB; 72 h) [µg/mL]
1 | CCCCOC(=O)[C@H]1O[C@@H](O[C@H]2CC[C@]3(C)[C@H]4CC=C5[C@@H]6CC(C)(C)CC[C@]6(C(=O)O[C@@H]6O[C@H](CO)[C@@H](O)[C@H](O)[C@H]6O)CC[C@@]5(C)[C@]4(C)CC[C@H]3C2(C)C)[C@H](O[C@@H]2OC[C@@H](O)[C@H](O)[C@H]2O)[C@@H](O)[C@@H]1O | inactive | 20 | inactive | inactive | 21.2 | inactive |  |  |  | 
2 | CC1(C)CC[C@]2(C(=O)O[C@@H]3O[C@H](CO)[C@@H](O)[C@H](O)[C@H]3O)CC[C@]3(C)C(=CC[C@@H]4[C@@]5(C)CC[C@H](O[C@@H]6O[C@H](C(=O)O)[C@@H](O[C@@H]7O[C@@H](CO)[C@H](O)[C@H]7O)[C@H](O)[C@H]6O)C(C)(C)[C@@H]5CC[C@]43C)[C@@H]2C1 | inactive | 27.6 | inactive | inactive |  | inactive | 14.6 |  |  | 
3 | COC(=O)[C@H]1O[C@@H](O[C@H]2CC[C@]3(C)[C@H]4CC=C5[C@@H]6CC(C)(C)CC[C@]6(C(=O)O[C@@H]6O[C@H](CO)[C@@H](O)[C@H](O)[C@H]6O)CC[C@@]5(C)[C@]4(C)CC[C@H]3C2(C)C)[C@H](O)[C@@H](O)[C@@H]1O[C@@H]1O[C@@H](CO)[C@H](O)[C@H]1O | inactive | 27.5 | inactive | inactive | 19.7 | inactive |  |  |  | 
4 | CC(C)(O)[C@@H]1CC[C@@](C)([C@H]2CC[C@]3(C)[C@@H]2[C@H](O)C[C@@H]2[C@@]4(C)CC[C@H](O)C(C)(C)[C@@H]4[C@@H](O[C@@H]4O[C@H](CO)[C@@H](O)[C@H](O)[C@H]4O[C@@H]4O[C@H](CO)[C@@H](O)[C@H](O)[C@H]4O)C[C@]23C)O1 | inactive | -4.95 | inactive | inactive |  | inactive | 7.4 |  |  | 
5 | CC1(C)CC[C@]2(C(=O)O[C@@H]3O[C@H](CO)[C@@H](O)[C@H](O)[C@H]3O)CC[C@]3(C)C(=CC[C@@H]4[C@@]5(C)CC[C@H](O)C(C)(C)[C@@H]5CC[C@]43C)[C@@H]2C1 | inactive |  | inactive | inactive |  | inactive | 43.6 | 9.64 |  | 
6 | CC(C)=CC/C=C(\C)[C@H]1CC[C@]2(C)[C@@H]1[C@H](O)C[C@@H]1[C@@]3(C)CC[C@H](O[C@@H]4O[C@H](CO)[C@@H](O)[C@H](O)[C@H]4O[C@@H]4O[C@H](CO)[C@@H](O)[C@H](O)[C@H]4O)C(C)(C)[C@@H]3CC[C@]12C | inactive |  | inactive | inactive |  | inactive |  |  |  | 
7 | CC(C)=CCC[C@@](C)(O)[C@H]1CC[C@]2(C)[C@@H]1[C@H](O)C[C@@H]1[C@@]3(C)CC[C@H](O[C@@H]4O[C@H](CO)[C@@H](O)[C@H](O)[C@H]4O[C@@H]4O[C@H](CO)[C@@H](O)[C@H](O)[C@H]4O)C(C)(C)[C@@H]3CC[C@]12C | inactive |  | inactive | inactive |  | inactive |  |  |  | 
8 | CC(C)=CCC[C@](C)(O)[C@H]1CC[C@]2(C)[C@@H]1[C@H](O)C[C@@H]1[C@@]3(C)CC[C@H](O[C@@H]4O[C@H](CO)[C@@H](O)[C@H](O)[C@H]4O[C@@H]4O[C@H](CO)[C@@H](O)[C@H](O)[C@H]4O)C(C)(C)[C@@H]3CC[C@]12C | inactive |  | inactive | inactive |  | inactive |  |  |  | 
9 | CC(C)=CCC[C@](C)(O[C@@H]1O[C@H](CO[C@@H]2O[C@H](CO)[C@@H](O)[C@H](O)[C@H]2O)[C@@H](O)[C@H](O)[C@H]1O)[C@H]1CC[C@]2(C)[C@@H]1[C@H](O)C[C@@H]1[C@@]3(C)CC[C@H](O[C@@H]4O[C@H](CO)[C@@H](O)[C@H](O)[C@H]4O[C@@H]4O[C@H](CO)[C@@H](O)[C@H](O)[C@H]4O)C(C)(C)[C@@H]3CC[C@]12C [GINSENOSIDE RB1] | inactive | 7.36 | inactive | inactive |  | inactive | 10.8 |  |  | 
10 | CC(C)=CCC[C@](C)(O[C@@H]1O[C@H](CO)[C@@H](O)[C@H](O)[C@H]1O)[C@H]1CC[C@]2(C)[C@@H]1[C@H](O)C[C@@H]1[C@@]3(C)CC[C@H](O[C@@H]4O[C@H](CO)[C@@H](O)[C@H](O)[C@H]4O[C@@H]4O[C@H](CO)[C@@H](O)[C@H](O)[C@H]4O)C(C)(C)[C@@H]3CC[C@]12C [GINSENOSIDE RD] | inactive | 2.88 | inactive | inactive |  | inactive | -3.54 |  |  | 
11 | CC(C)=CCC[C@](C)(O)[C@H]1CC[C@]2(C)[C@@H]1[C@H](O)C[C@@H]1[C@@]3(C)CC[C@H](O)C(C)(C)[C@@H]3[C@@H](O[C@@H]3O[C@H](CO)[C@@H](O)[C@H](O)[C@H]3O[C@@H]3O[C@H](CO)[C@@H](O)[C@H](O)[C@H]3O)C[C@]12C [GINSENOSIDE RF] | inactive | 29.5 | inactive | inactive |  | inactive | 8.94 |  |  | 
12 | CC(C)=CCC[C@](C)(O[C@@H]1O[C@H](CO)[C@@H](O)[C@H](O)[C@H]1O)[C@H]1CC[C@]2(C)[C@@H]1[C@H](O)C[C@@H]1[C@@]3(C)CC[C@H](O)C(C)(C)[C@@H]3[C@@H](O[C@@H]3O[C@H](CO)[C@@H](O)[C@H](O)[C@H]3O)C[C@]12C [GINSENOSIDE RG1] | inactive | 19 | inactive | inactive |  | inactive | 14.1 |  |  | 
13 | C/C(=C/CC[C@](C)(O)[C@H]1CC[C@]2(C)[C@@H]1[C@H](O)C[C@@H]1[C@@]3(C)CC[C@H](O)C(C)(C)[C@@H]3[C@@H](O[C@@H]3O[C@H](CO)[C@@H](O)[C@H](O)[C@H]3O[C@@H]3O[C@H](CO)[C@@H](O)[C@H](O)[C@H]3O)C[C@]12C)CO [PANAJAPONOL A] |  | 42 |  | Active |  | Active | 20.3 |  | 7.3 (≈ 8.93 µM) | 6.3 (≈ 7.71 µM)
14 | CC[C@H](CC[C@@H](C)[C@H]1CC[C@H]2[C@@H]3CC=C4C[C@@H](O[C@@H]5O[C@H](CO)[C@@H](O)[C@H](O)[C@H]5O)CC[C@]4(C)[C@H]3CC[C@]12C)C(C)C [SITOGLUSIDE] | inactive | 21.7 | inactive | inactive |  | inactive | 7.45 |  |  | 
15 | CC1(C)CC[C@]2(C(=O)O[C@@H]3O[C@H](CO)[C@@H](O)[C@H](O)[C@H]3O)CC[C@]3(C)C(=CC[C@@H]4[C@@]5(C)CC[C@H](O[C@@H]6O[C@H](C(=O)O)[C@@H](O[C@H]7O[C@@H](CO)[C@H](O)[C@H]7O)[C@H](O[C@@H]7O[C@H](CO)[C@@H](O)[C@H](O)[C@H]7O)[C@H]6O)C(C)(C)[C@@H]5CC[C@]43C)[C@@H]2C1 [STIPULEANOSIDE R2] | inactive | 23.7 | inactive | inactive |  | inactive | 0.78 |  |  | 
